Results gathered from unrelated publications.
Lines come from different studies, so protocols differ.
Target: Dual specificity mitogen-activated protein kinase kinase 3 (MAP2K3, Homo sapiens, UniProt P46734)
Sequence (P46734 1-347, as in one of the studies): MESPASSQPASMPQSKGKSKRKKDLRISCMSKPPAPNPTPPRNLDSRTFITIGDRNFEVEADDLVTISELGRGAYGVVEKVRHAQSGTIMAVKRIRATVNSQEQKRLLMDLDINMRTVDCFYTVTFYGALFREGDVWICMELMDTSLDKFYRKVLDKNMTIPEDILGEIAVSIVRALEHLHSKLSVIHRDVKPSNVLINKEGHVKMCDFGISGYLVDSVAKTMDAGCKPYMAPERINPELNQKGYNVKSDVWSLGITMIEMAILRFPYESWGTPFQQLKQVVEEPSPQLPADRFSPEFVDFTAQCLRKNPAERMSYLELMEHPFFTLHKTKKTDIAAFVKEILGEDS

Compound	observed	method	tested at	remaining binding [%]
C=CC(=O)N1CCC(C(=O)NCC(=O)N2CCN(c3nc(-c4cnc(N)nc4C(F)F)nc(N4CCOCC4)n3)CC2)CC1	binding	competition with immobilised ligand	1 µM	59
O=C(NCc1ncc(C(F)(F)F)cc1Cl)c1ccc2c(c1)C1(CCS(=O)(=O)CC1)[C@@H](C1CC1)N2S(=O)(=O)c1ccc(F)cc1	cell-free assay	competition with immobilised ligand	1 µM	73
O=C(c1ccc(Nc2nccc(-c3cc4ccccc4s3)n2)cc1)N1CCC(N2CCCC2)CC1	binding	competition with immobilised ligand	1 µM	42
FC(F)(F)Oc1cccc(-c2cnc3ccc(-c4ccncc4)nn23)c1	cell-free assay	competition with immobilised ligand	5 µM	35
c1cncc(-c2cccc(Nc3nccc(NC4CCCCC4)n3)c2)c1	binding	competition with immobilised ligand	10 µM	32
c1cnn2ncc(-c3ccnc(N4CCC45COC5)n3)c2c1	binding	–	1 µM	31
CCN1CCN(Cc2ccc(C(=O)Nc3ccc(C)c(Oc4ccc5c(c4)CC(=O)N5)c3)cc2C(F)(F)F)CC1	binding	competition with immobilised ligand	1 µM	100
CNC(=O)[C@@H]1CC[C@@H](n2c(-c3ccc4cnccc4c3)nc3ccc(C(=O)NCc4cccc(C(N)=O)c4)cc32)C1	binding	competition with immobilised ligand	1 µM	98
F[C@@H]1CCN(c2nccc(-c3cnn4ncccc34)n2)C1	binding	–	1 µM	83
CN(C)C(=O)Cn1cc(-c2nc([C@@](C)(c3ccc(-c4cnc(N)nc4)cc3)C3CC3)no2)cn1	cell-free assay	competition with immobilised ligand	1 µM	83
O=C(NCCCN1CCOCC1)c1ccc(Nc2ncc(Cl)c(-c3ccc(Cl)s3)n2)cc1	binding	competition with immobilised ligand	1 µM	51
CO[C@@H](C)c1c(Nc2ccc([C@@H](N(C)C(=O)C3CCS(=O)(=O)CC3)C(F)(F)F)cc2)cnc2cc(Cl)nn12	cell-free assay	competition with immobilised ligand	1 µM	90
Cc1cnn2ncc(-c3ccnc(N(C)C)n3)c2c1	binding	–	1 µM	83
Cc1cnc(Nc2ccc(C(=O)N3CCC(N4CCCC4)CC3)cc2)nc1-c1cc2ccccc2s1	binding	competition with immobilised ligand	1 µM	42
CN(C)c1ncnc(-c2ccc3nc(Nc4cc(CN5CCN(C(=O)CC(F)(F)F)CC5)ccn4)[nH]c3c2)c1Cl	cell-free assay	competition with immobilised ligand	1 µM	73
O=C(Nc1c[nH]nc1C(=O)NC1CCNCC1)c1cc(F)cc(F)c1	binding	competition with immobilised ligand	1 µM	100
CCCOc1ccc([C@H]2[C@H](C(=O)O)[C@@H](c3ccc4c(c3)OCO4)CN2CC(=O)Nc2c(CC)cccc2CC)cc1	cell-free assay	competition with immobilised ligand	1 µM	60
COc1ccnn2ncc(-c3ccnc(N(C)C)n3)c12	binding	–	1 µM	71
FC(F)(F)c1ccc2c(c1)nc(-c1cccnc1)n2C1CC1	cell-free assay	competition with immobilised ligand	1 µM	100
CN(C)c1ncc(F)c(-c2cnn3ncccc23)n1	binding	–	1 µM	78
C[C@H](NC(=O)c1cnc2n1[C@](C)(Cc1ccc(C#N)cc1)C(=O)N2c1cc(Cl)c(F)c(Cl)c1)C(=O)NC1(c2ccccn2)CC1	cell-free assay	competition with immobilised ligand	1 µM	80
N[C@H]1CCN(c2nccc(-c3cnn4ncccc34)n2)C1	binding	–	1 µM	67
